# TRPC6 activator: activators of mouse TRPC6 channel; Q61143; HEK293-TRPC6 membrane potential dye fluorescence; hits give high values; B-score at 10 µM; 0.13% of 310,000 active;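 active = B-score of the integrated fluorescence ratio above library mean plus 3 SD, and starting fluorescence ratio within library mean plus 5 SD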;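 also: higher score means more depolarization so channel activation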
# Target sequence (Q61143 whole entry, looked up): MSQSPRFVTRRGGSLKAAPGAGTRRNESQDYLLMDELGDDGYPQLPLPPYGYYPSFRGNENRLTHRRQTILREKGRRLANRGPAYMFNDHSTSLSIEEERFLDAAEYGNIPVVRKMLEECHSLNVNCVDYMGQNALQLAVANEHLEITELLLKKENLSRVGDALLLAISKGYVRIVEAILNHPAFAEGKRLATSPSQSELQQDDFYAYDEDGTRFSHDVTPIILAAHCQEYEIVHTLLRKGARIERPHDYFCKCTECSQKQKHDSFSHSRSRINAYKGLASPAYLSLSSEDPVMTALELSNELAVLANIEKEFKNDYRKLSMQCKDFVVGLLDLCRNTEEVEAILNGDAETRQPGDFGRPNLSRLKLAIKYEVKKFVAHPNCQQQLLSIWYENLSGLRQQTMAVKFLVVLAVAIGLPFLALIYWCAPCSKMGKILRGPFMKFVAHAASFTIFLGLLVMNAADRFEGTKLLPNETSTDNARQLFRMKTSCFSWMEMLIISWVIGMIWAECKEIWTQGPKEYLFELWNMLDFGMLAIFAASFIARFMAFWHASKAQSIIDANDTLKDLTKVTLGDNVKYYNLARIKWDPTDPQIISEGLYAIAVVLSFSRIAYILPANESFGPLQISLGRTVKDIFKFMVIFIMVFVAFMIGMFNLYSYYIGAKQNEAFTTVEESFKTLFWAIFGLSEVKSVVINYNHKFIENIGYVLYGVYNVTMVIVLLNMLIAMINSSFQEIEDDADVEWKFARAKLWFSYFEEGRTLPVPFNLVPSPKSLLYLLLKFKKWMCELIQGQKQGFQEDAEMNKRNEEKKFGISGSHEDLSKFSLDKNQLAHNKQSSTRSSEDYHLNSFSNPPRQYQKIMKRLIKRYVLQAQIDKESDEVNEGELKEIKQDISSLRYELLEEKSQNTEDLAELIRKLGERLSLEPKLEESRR
# Kir21 inh: blocks the mouse Kir2.1 inward-rectifier potassium channel | P35561 | HEK293-Kir2.1, FluxOR thallium flux fluorescence; hits give low values | B-score at 10 µM | 0.85% of 310,000 active | AID 1672;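 active = fluorescence ratio B-score at or below minus 3 SD of library scores, with starting-brightness B-score within 2 SD, cut at about -4.2 in these data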;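 also: channel flux triggered by added potassium and thallium sulfate stimulus; B-score of peak minus minimum fluorescence over baseline after thallium stimulus; more negative B-score means stronger Kir2.1 block with less thallium influx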
# TRPC4 block: TRPC4 (mouse) channel inhibition; HEK293 TRPC4beta/mu-opioid, DAMGO-evoked Fluo4 calcium flux; hits give low values; B-score at 10 µM; 0.39% of 300,000 active; AID 2247;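 active = B-score over 3 SD under the library average, no early fluorescence shift, positive overall ratio signal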
#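 Assay system: TRPC4beta/mu-opioid receptor HEK293 cell line; compound dosing: single concentration per test compound; detection: Fluo4 Ca2+ flux fluorescence; evaluation: per-well B score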
# TRPC4 PAM: TRPC4 (mouse) allosteric potentiation | HEK293 TRPC4beta/mu-opioid, DAMGO EC20, Fluo-4 Ca2+ flux; hits give high values | 0.42% of 310,000 active | AID 2227 | B-score at 10 µM;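 active = B-score of calcium response area above 5 SD of library B-scores, with initial fluorescence ratio within 5 SD of library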;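 also: B-score of integrated fluorescence ratio over time as area under calcium response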
# TRPC6 inhibitor: inhibitors of mouse TRPC6 channel. Q61143. HEK293-TRPC6, membrane potential dye, ACh-evoked depolarization; hits give low values. B-score at 10 µM. 1.1% of 310,000 active;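 active = B-score under library mean minus 3 SD, initial fluorescence not abnormally high, positive integrated signal ratio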;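 also: B-score derived from integrated fluorescence ratio over the kinetic read; more negative B-score means stronger inhibition of depolarization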
# TRPC4 agonist: opens the mouse TRPC4 cation channel | Q9QUQ5 | HEK293 TRPC4beta/mu-opioid, Fluo4 calcium fluorescence; hits give high values | B-score at 10 µM | 0.49% of 310,000 active | AID 2237;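 active = B-score above 5 SD of library B-scores, and initial fluorescence ratio not above library mean plus 5 SD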;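 also: positive B-score marks a calcium rise read as TRPC4 activation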
#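 System – HEK293 cells stably co-expressing mouse TRPC4beta and mu-opioid receptor · Signal – Fluo4 calcium-sensitive dye fluorescence, kinetic, 1 Hz baseline · Benchmarks – buffer (low) and maximal DAMGO (high) · Read-out – B score of integrated fluorescence ratio per well · Incubation – dye loading 45 min room temperature, 110 s kinetic read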
# * hit, by the source's call; i = inactive; . = no result given. Most compounds without a hit are left out; they make up all but 3% or so of the library.
SMILES,TRPC6 activator,Kir21 inh,TRPC4 block,TRPC4 PAM,TRPC6 inhibitor,TRPC4 agonist
COc1ccccc1N1CCN(C(c2cccs2)C(C)NC(=O)c2cccnc2)CC1 (stereo not drawn),i,-0.02,i,i,i,i
COCC(=O)Nc1ccccc1-c1ccccc1,i,1.2,i,i,i,i
O=S(=O)(/C=C/c1ccccc1)Nc1cccc(S(=O)(=O)NC2=NCCC2)c1,i,-2,i,i,i,i
O=C(Cc1nc2ccccc2[nH]1)c1ccc(Br)cc1,i,2.7,i,i,i,72*
C#Cc1cccc(C(=O)N2CCCC(C(=O)c3ccc(OC)cc3C)C2)c1 (stereo not drawn),i,-4.3*,i,i,i,i
O=C(NCc1ccccc1Cl)c1cnc2ccccc2n1,i,0.67,i,56*,i,i
S=C(NCCc1cnc[nH]1)NC1CCCC1,i,0.81,i,i,i,98*
Cc1cc(Cl)cc(Cl)c1OCCCCN(C)C,i,-1,i,36*,i,i
CC(=C1C(=O)c2ccccc2C1=O)N1CCN(CCN=CC2=C(O)CC(C)(C)CC2=O)CC1,i,0.95,i,i,i,i
Cc1cccc(CCN=c2c([N+](=O)[O-])nn(-c3ccccc3)n2O)c1,i,-4.3*,i,i,i,i
CC1=C[C@@H](C)[C@@H](c2ccc(C(F)(F)F)cc2)OC1=O,i,0.5,i,i,i,i
Cc1ccc(CN2CCC(C(=O)Nc3ccc(Oc4cccnc4)cc3)CC2)cc1,i,-4.8*,i,i,i,i
CCCCN(C)CCNC(=O)c1cc(-c2cccnc2)nc2ccc(S(=O)(=O)N3CCC(C)CC3)cc12,i,-0.19,i,i,i,57*
COc1ccc(-c2cc(C(=O)Nc3cccnc3)no2)cc1OC,i,-0.16,i,i,i,i
Cc1cc([N+](=O)[O-])nn1CC(=O)NCc1nc2ccccc2[nH]1,i,0.63,i,i,i,i
Cc1ccc(S(=O)(=O)N2CCCCC2C)cc1[N+](=O)[O-] (stereo not drawn),i,1.1,i,i,i,i
O=C(NNC(=O)c1cc(Br)c(Br)s1)c1csc(N2CCOCC2)n1,i,1.9,i,i,i,i
Cc1ccccc1NS(=O)(=O)c1ccc2[nH]cc(C(=O)NCCCN3CCOCC3)c(=O)c2c1,i,-0.64,.,i,-6*,i
Cc1ccc(C)c(C(=O)Nc2nc3ccccc3[nH]2)c1,i,0.74,i,i,i,i
OCCn1c(-c2ccc3c(c2)OCO3)csc1=Nc1ccccc1,i,-1,i,i,i,i
CCOc1cc(Br)c(CN2C(=O)NC3(CCCCCC3)C2=O)cc1OCC,i,0.87,i,i,i,i
Cc1ccc(OCC(=O)NNC(=S)NC(=O)c2cccs2)c(C)c1,i,-0.95,i,i,i,66*
O=[N+]([O-])c1ccc(Sc2nccn2Cc2ccccc2)cc1,i,-5*,i,i,i,i
COc1ccc(S(=O)(=O)N2CCCCC2)cc1NC(=O)C1CSC2(C)CCC(=O)N12 (stereo not drawn),i,0.45,i,i,i,i
CCC(NC(=O)c1ccccc1NC(=O)c1ccccc1)C(=O)NNC(=O)c1cccnc1 (stereo not drawn),i,2,i,i,i,i
SMILES,TRPC6 activator,Kir21 inh,TRPC4 block,TRPC4 PAM,TRPC6 inhibitor,TRPC4 agonist
COc1ccc2c(C)c(CCC(=O)NCCCN3CCCC3=O)c(=O)oc2c1C,i,-0.97,-6*,i,i,i
COc1ccc(-c2nc(CSCC(=O)NCCC3=CCCCC3)c(C)o2)cc1OC,i,-5.1*,i,i,i,i
O=S(=O)(Nc1c(S(=O)(=O)c2ccccc2)c2nc3ccccc3nc2n1C1CCCCC1)c1ccccc1,i,-5.1*,i,i,i,i
Cc1cccc(NC(=S)N(CCN(C)C)C(C)c2cccnc2)c1 (stereo not drawn),i,-0.15,i,i,i,i
CC(=O)c1cccc(CN2CCCC(C(=O)Nc3ccc(-c4ccco4)cc3)C2)c1 (stereo not drawn),i,-2.3,i,i,i,i
C/C(CC(=O)NC1CCCCC1)=N\NC(=O)Cc1ccc(-c2ccccc2)cc1,i,-1.1,i,i,i,i
CCCCC[C@H]1CN(Cc2ccc(OC)cc2)C(=O)[C@@H]1CC(=O)NCc1ccccc1,i,-0.3,i,i,i,i
COc1ccc(C2N(c3ccccc3)C(=S)N3CCCN23)cc1 (stereo not drawn),i,0.05,i,i,i,i
CC1(C)N=C(N)N=C(N)N1c1ccc(Oc2ccc(Cl)cc2)c(Cl)c1,i,1.7,i,i,i,i
CCOc1ccccc1Nc1nnc(SCc2nnc(-c3cc(OC)c(OC)c(OC)c3)o2)s1,i,-0.1,i,21*,i,i
CCOc1cc(C)c(Cl)cc1S(=O)(=O)N1CCCC1,i,-5.5*,i,i,i,i
COc1cccc(Nc2nc(C)cc(C)c2C(N)=O)c1,i,1,i,i,i,i
COc1cc2c(cc1NC(=O)C(C)Sc1ccc(NC(C)=O)cc1)oc1ccccc12 (stereo not drawn),i,0.58,i,11*,i,i
CCN(C(=O)CSc1nnc2nc(C)cc(C)n12)c1ccccc1,i,-0.61,i,i,i,i
C=CCNCCOc1ccc(C(C)(C)c2ccccc2)cc1,i,-12*,i,i,i,i
Cc1ccc(NC(=O)c2sc3nc(C)nc(N4CCN(c5ccccn5)CC4)c3c2C)c(C)c1,i,0.54,i,i,i,i
Cc1cccc(-c2nnc(SCc3nc4ccccc4[nH]3)n2Cc2ccco2)c1,i,-0.03,-7*,i,i,i
c1ccc(CCNc2ncnc3sccc23)nc1,i,-1.6,i,i,i,51*
CSCCC(NS(=O)(=O)c1cccc(C(F)(F)F)c1)C(=O)Nc1ccccc1N1CCCC1 (stereo not drawn),i,-0.09,i,i,i,i
CC1CC(C)CN(CCCNC(=O)CCC(=O)N2CC(C)Oc3ccccc32)C1 (stereo not drawn),i,-0.55,i,i,i,53*
O=C(NCCNCc1ccc(F)cc1)c1ccco1,i,-1.4,i,i,i,i
